Reference: ChEMBL document CHEMBL1212938, “Inhibition of mycobacterial replication by pyrimidines possessing various C-5 functionalities and related 2'-deoxynucleoside analogues using in vitro and in vivo models” (J Med Chem, 2010)
Values after ≈ are worked out from the molar mass of the structure shown.

Legend:
[1] = test system: Mycobacterium tuberculosis; test: Antitubercular activity against Mycobacterium bovis BCG at 1 to 5 ug/ml after 6 days by microplate alamar blue assay; assay type: functional, variant bovis BCG
Summary of the method: (§1)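 MABA run in 7H9GC medium, with drug diluted from DMSO stocks made at 100× the highest final concentration. Final levels were 100, 50, 10, 5, 2.5 and 1 μg/mL in triplicate, and the experiment was done three times. Inoculum was 2.5 × 10⁵ CFU/mL final. Alamar Blue plus Tween-80 was added once bacteria-only control wells turned pink, from day 6 on, and plates were read visually and by fluorescence after 24 h. Visual MIC is the lowest concentration preventing the blue-to-pink change. Mean percent inhibition was taken relative to bacteria-only and medium-only wells.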

[2] = test system: Mycobacterium tuberculosis; test: Antitubercular activity against Mycobacterium bovis BCG at 50 ug/ml after 6 days by microplate alamar blue assay; assay type: functional; details: variant bovis BCG, 144 h; summary of the method: as §1
[3] = test system: Mycobacterium tuberculosis; test: Antitubercular activity against Mycobacterium bovis BCG after 6 days by microplate alamar blue assay; assay type: functional; details: variant bovis BCG, 144 h; summary of the method: as §1
[4] = test system: Mycobacterium tuberculosis; test: Antitubercular activity against Mycobacterium bovis BCG at 10 ug/ml after 6 days by microplate alamar blue assay; assay type: functional; details: variant bovis BCG, 144 h; summary of the method: as §1
[5] = test system: Mycobacterium tuberculosis; test: Antitubercular activity against Mycobacterium bovis BCG at 100 ug/ml after 6 days by microplate alamar blue assay; assay type: functional; details: variant bovis BCG, 144 h; summary of the method: as §1
[6] = test system: Mycobacterium tuberculosis; test: Antitubercular activity against Mycobacterium bovis BCG at 0.5 to 1 ug/ml after 6 days by microplate alamar blue assay; assay type: functional, variant bovis BCG; summary of the method: as §1
[7] = test system: Mycobacterium tuberculosis; test: Antitubercular activity against Mycobacterium bovis BCG at 1 ug/ml after 6 days by microplate alamar blue assay; assay type: functional; details: variant bovis BCG, 144 h; summary of the method: as §1
[8] = test system: Mycobacterium tuberculosis; test: Antitubercular activity against Mycobacterium bovis BCG at 5 ug/ml after 6 days by microplate alamar blue assay; assay type: functional; details: variant bovis BCG, 144 h; summary of the method: as §1

O=c1[nH]c(=O)n([C@H]2C[C@H](O)[C@@H](CO)O2)cc1C#Cc1ccccn1
inhibition (INH) [1]: 50%
inhibition at 50 µg/mL [2]: 90%
MIC50 [3]: 1 µg/mL (≈ 3.04 µM)
inhibition at 10 µg/mL [4]: 80%
inhibition at 100 µg/mL [5]: 50%

CCCc1ccc(C#Cc2c[nH]c(=O)[nH]c2=O)cc1
inhibition (INH) [1]: 50%
inhibition at 50 µg/mL [2]: 70%
MIC50 [3]: 1 µg/mL (≈ 3.93 µM)
inhibition at 10 µg/mL [4]: 70%
inhibition at 100 µg/mL [5]: 100%

Nc1nc(=O)n([C@H]2C[C@H](O)[C@@H](CO)O2)cc1C#Cc1ccccn1
inhibition (INH) [1]: 50%
inhibition at 50 µg/mL [2]: 90%
MIC50 [3]: 1 µg/mL (≈ 3.05 µM)
inhibition at 10 µg/mL [4]: 80%
inhibition at 100 µg/mL [5]: 90%

C(C#Cc1ccccn1)#Cc1ccccn1
inhibition (INH) [6]: 80%
inhibition at 50 µg/mL [2]: 100%
MIC50 [3]: < 0.5 µg/mL
inhibition at 10 µg/mL [4]: 100%
inhibition at 100 µg/mL [5]: 100%

CO[C@H]1/C=C/O[C@@]2(C)Oc3c(C)c(O)c4c(O)c(c(/C=N/N5CCN(C)CC5)c(O)c4c3C2=O)NC(=O)/C(C)=C\C=C\[C@H](C)[C@H](O)[C@@H](C)[C@@H](O)[C@@H](C)[C@H](OC(C)=O)[C@@H]1C [RIFAMPIN]
inhibition at 1 µg/mL [7]: 100%
MIC50 [3]: < 1 µg/mL

O=c1[nH]cc(C#Cc2ccccn2)c(=O)[nH]1
inhibition at 5 µg/mL [8]: 60%
inhibition at 50 µg/mL [2]: 75%
MIC50 [3]: < 5 µg/mL
inhibition at 10 µg/mL [4]: 75%
inhibition at 100 µg/mL [5]: 90%

NNC(=O)c1ccncc1 [ISONIAZID]
inhibition at 1 µg/mL [7]: 100%
MIC50 [3]: < 1 µg/mL

CCCCCc1cc2c[nH]c(=O)nc2o1
MIC50 [3]: 100 µg/mL (≈ 485 µM)

CCCCCc1ccc(C#Cc2c[nH]c(=O)[nH]c2=O)cc1
inhibition (INH) [1]: 50%
inhibition at 50 µg/mL [2]: 60%
MIC50 [3]: 1 µg/mL (≈ 3.54 µM)
inhibition at 10 µg/mL [4]: 60%
inhibition at 100 µg/mL [5]: 90%

O=c1[nH]cc(C#Cc2ccccc2)c(=O)[nH]1
inhibition at 50 µg/mL [2]: 90%
MIC50 [3]: ≥ 10 µg/mL
inhibition at 10 µg/mL [4]: 40%
inhibition at 100 µg/mL [5]: 90%

N[C@@H]1CONC1=O [CYCLOSERINE]
inhibition at 5 µg/mL [8]: 50%
MIC50 [3]: 5 µg/mL (≈ 49 µM)
inhibition at 10 µg/mL [4]: 71%

CCCc1cc2c[nH]c(=O)nc2o1
inhibition at 50 µg/mL [2]: 50%
MIC50 [3]: 10 µg/mL (≈ 56.1 µM)
inhibition at 10 µg/mL [4]: 50%
inhibition at 100 µg/mL [5]: 90%
